# From ChEMBL document CHEMBL1122415, “Folate antagonists. 20. Synthesis and antitumor and antimalarial properties of trimetrexate and related 6-[(phenylamino)methyl]-2,4-quinazolinediamines” (1983)
# Several values for one entry are separate records, joined by “and”; a condition that tells them apart may be missing. Equal entries are not always repeated.
# What was measured:
# Plasmodium berghei [1] = experiment: Antimalarial effect against trophozoite-induced Plasmodium berghei in mice (Mus musculus) at 40 mg/kg subcutaneous dose; type: functional
# L1210 = experiment: Molar concentration required to reduce the number of L1210 cells by 50% after incubation for 2 days; type: functional, Mus musculus; settings: read-out: ID50 (the source's name)
# Outline: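 L1210 leukemia cells in tissue culture exposed to drug for 2 days. ID50 is the molar concentration that reduces L1210 cell number by 50%. Mithramycin is the reference drug.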
# Mus musculus [2] = experiment: Antimalarial effect against trophozoite-induced Plasmodium berghei in mice (Mus musculus) after subcutaneous administration dose of 320 mg/kg; 3 survived after 60 days of postinfection; type: functional
# Plasmodium berghei [3] = experiment: Antimalarial effect against trophozoite-induced Plasmodium berghei in mice (Mus musculus) after subcutaneous dose of 10 mg/kg; type: functional
# Plasmodium berghei [4] = experiment: Antimalarial effect against trophozoite-induced Plasmodium berghei in mice (Mus musculus) at 80 mg/kg subcutaneous dose; type: functional
# Plasmodium berghei [5] = experiment: Antimalarial effect against trophozoite-induced Plasmodium berghei in mice (Mus musculus) at 320 mg/kg subcutaneous dose; type: functional; settings: 320 mg/kg
# Mus musculus [6] = organism: Mus musculus; experiment: Daily dose required for 90% parasitaemia in trophozoite induced Plasmodium berghei in 21 mice; type: functional
# Outline: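 Oral suppressive test in mice against a normal drug-sensitive P. berghei strain. Drug given continuously in the diet for six consecutive days, with doses as free base equivalent. SD90 is the daily dose (mg/kg) giving 90% suppression of parasitemia versus control mice, estimated graphically on semilog paper.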
# Plasmodium berghei [7] = experiment: Antimalarial effect against trophozoite-induced Plasmodium berghei in mice (Mus musculus) at 20 mg/kg subcutaneous dose; type: functional
# Plasmodium berghei [8] = experiment: Antimalarial effect against trophozoite-induced Plasmodium berghei in mice (Mus musculus) after subcutaneous dose of 160 mg/kg; type: functional
# Mus musculus [9] = experiment: (§1) Antimalarial effect against trophozoite-induced Plasmodium berghei in mice (Mus musculus) after subcutaneous administration dose of 20 mg/kg; type: functional
# Mus musculus [10] = experiment: as §1; type: functional; remark: listed apart in the source
# Mus musculus [11] = experiment: Antimalarial effect against trophozoite-induced Plasmodium berghei in mice (Mus musculus) after subcutaneous administration dose of 10 mg/kg; type: functional; settings: 10 mg/kg
# Mus musculus [12] = experiment: Antimalarial effect against trophozoite-induced Plasmodium berghei in mice (Mus musculus) after subcutaneous administration dose of 2.5 mg/kg; type: functional
# Mus musculus [13] = experiment: Antimalarial effect against trophozoite-induced Plasmodium berghei in mice (Mus musculus) after subcutaneous administration dose of 160 mg/kg; 3 survived after 60 days of postinfection; type: functional; settings: 160 mg/kg
# Mus musculus [14] = experiment: Antimalarial effect against trophozoite-induced Plasmodium berghei in mice (Mus musculus) after subcutaneous administration dose of 80 mg/kg; 1 survived after 60 days of postinfection; type: functional
# Mus musculus [15] = experiment: Antimalarial effect against trophozoite-induced Plasmodium berghei in mice (Mus musculus) after subcutaneous administration dose of 40 mg/kg; 1 survival after 60 days; type: functional
# Mus musculus [16] = experiment: Antimalarial effect against trophozoite-induced Plasmodium berghei in mice (Mus musculus) after subcutaneous after 60 days; type: functional
# Mus musculus [17] = experiment: Antimalarial effect against trophozoite-induced Plasmodium berghei in mice (Mus musculus) after subcutaneous administration dose of 640 mg/kg; type: functional
# Plasmodium berghei [18] = experiment: Antimalarial effect against trophozoite-induced Plasmodium berghei in mice (Mus musculus) at 5 mg/kg subcutaneous dose; type: functional
# Mus musculus [19] = experiment: Antimalarial effect against trophozoite-induced Plasmodium berghei in mice (Mus musculus) after subcutaneous administration dose of 20 mg/kg; 2 survived after 60 days of postinfection; type: functional
# Mus musculus [20] = experiment: Antimalarial effect against trophozoite-induced Plasmodium berghei in mice (Mus musculus) after subcutaneous administration dose of 160 mg/kg; 4 survived after 60 days; type: functional
# Mus musculus [21] = experiment: Antimalarial effect against trophozoite-induced Plasmodium berghei in mice (Mus musculus) after subcutaneous administration dose of 80 mg/kg; 1 survived after 60 days; type: functional
# Mus musculus [22] = experiment: Antimalarial effect against trophozoite-induced Plasmodium berghei in mice (Mus musculus) after subcutaneous administration dose of 1.25 mg/kg; type: functional
structure (smiles),measurement,setting,value
CC(=O)O.Nc1nc(N)c2cc(CNc3cccc(Br)c3)ccc2n1,Delta MST,Plasmodium berghei [1],3.1 days
same,IC50,"L1210; Mus musculus, L1210, 48 h",86 nM
same,IC50,L1210,71 nM
same,Delta MST,Mus musculus [2],9.2 days
same,Delta MST,Plasmodium berghei [3],0.4 days
same,Delta MST,Plasmodium berghei [4]; 80 mg/kg,8.8 days and 10.2 days and 3.6 days
same,Delta MST,Plasmodium berghei [5],9.2 days and 9.8 days
same,SD90,Mus musculus [6],9 mg/kg/day
same,Delta MST,Plasmodium berghei [7]; 20 mg/kg,1.5 days and 1.8 days
same,Delta MST,Plasmodium berghei [8],9.2 days
CC(=O)O.Nc1nc(N)c2c(Cl)c(CNc3ccc(Cl)cc3)ccc2n1.O,Delta MST,Mus musculus [9],16.9 days and 17.4 days
same,Delta MST,Mus musculus [10],16.9 days
same,Delta MST,Mus musculus [11],6.9 days and 6.1 days
same,Delta MST,Mus musculus [12],2.7 days
CC(=O)O.Nc1nc(N)c2cc(CN(N=O)c3ccc(Cl)c4ccccc34)ccc2n1,Delta MST,Plasmodium berghei [1]; 40 mg/kg,2.9 days and 2.7 days
same,IC50,"L1210; Mus musculus, L1210, 48 h",130 nM
same,IC50,L1210,170 nM
same,Delta MST,Plasmodium berghei [3],0.3 days
same,Delta MST,Plasmodium berghei [4]; 80 mg/kg,5.7 days and 5.9 days
same,Delta MST,Plasmodium berghei [5],14.7 days and 14.9 days
same,Delta MST,Plasmodium berghei [7]; 20 mg/kg,0.7 days and 0.5 days
same,Delta MST,Plasmodium berghei [8]; 160 mg/kg,12.9 days and 13.1 days
CC(=O)O.Nc1nc(N)c2cc(CNc3ccc(Cl)c(Cl)c3)ccc2n1.O.O,Delta MST,Plasmodium berghei [1]; 40 mg/kg,11.2 days and 5.8 days
same,IC50,L1210,18 nM and 23 nM and 67 nM
same,Delta MST,Plasmodium berghei [3],1.8 days
same,SD90,Mus musculus [6],0.92 mg/kg/day
same,Delta MST,Plasmodium berghei [7],5.8 days
same,Delta MST,Plasmodium berghei [8]; 160 mg/kg,18.8 days and 19.8 days
same,Delta MST,Mus musculus [13],11.8 days and 12.1 days
same,Delta MST,Mus musculus [12]; 2.5 mg/kg,0.4 days and 0.2 days
same,Delta MST,Mus musculus [14],11.8 days
CC1(C)N=C(N)N=C(N)N1c1ccc(Cl)cc1.Cl [CHLORCYCLOGUANIL HYDROCHLORIDE],Delta MST,Mus musculus [15],13.4 days
same,Delta MST,Plasmodium berghei [3],4.9 days
same,Delta MST,Plasmodium berghei [7],7.9 days
same,Delta MST,Mus musculus [16],21.6 days
CC(=O)O.Nc1nc(N)c2cc(CNc3cccc(Cl)c3)ccc2n1.O.O,Delta MST,Plasmodium berghei [1],1.7 days
same,IC50,"L1210; Mus musculus, L1210, 48 h",46 nM
same,IC50,L1210,70 nM
same,Delta MST,Plasmodium berghei [3],0.3 days
same,Delta MST,Mus musculus [17],9.9 days
same,Delta MST,Plasmodium berghei [4],3.3 days
same,Delta MST,Plasmodium berghei [5],20.6 days and 16.4 days and 8.7 days
same,SD90,Mus musculus [6],8.5 mg/kg/day
same,Delta MST,Plasmodium berghei [7]; 20 mg/kg,0.7 days and 0.5 days
CC(=O)O.Cc1c(CNc2ccc(Cl)c(Cl)c2)ccc2nc(N)nc(N)c12,Delta MST,Plasmodium berghei [1],29.8 days
same,IC50,"L1210; Mus musculus, L1210, 48 h",8.4 nM
same,IC50,L1210,4.3 nM
same,Delta MST,Plasmodium berghei [18],8.6 days
same,SD90,Mus musculus [6],0.33 mg/kg/day
same,Delta MST,Plasmodium berghei [7],15.9 days
same,Delta MST,Mus musculus [12]; 2.5 mg/kg,7.2 days and 4 days
same,Delta MST,Mus musculus [19],15.8 days
Nc1nc(N)c2cc(CN(C=O)c3ccc4cc(Cl)ccc4c3)ccc2n1,Delta MST,Plasmodium berghei [1]; 40 mg/kg,1.5 days and 0.5 days
same,IC50,"L1210; Mus musculus, L1210, 48 h",250 nM
same,IC50,L1210,150 nM
same,Delta MST,Mus musculus [17],16.9 days
same,Delta MST,Plasmodium berghei [5],13.9 days and 13.7 days and 10.7 days
same,Delta MST,Plasmodium berghei [7]; 20 mg/kg,0.5 days and 0.3 days
same,Delta MST,Plasmodium berghei [8]; 160 mg/kg,10.9 days and 4.1 days
Nc1nc(N)c2c(Cl)c(CN(N=O)c3ccc(Cl)c(Cl)c3)ccc2n1,Delta MST,Plasmodium berghei [1],8.1 days
same,Delta MST,Plasmodium berghei [3],3.5 days
same,Delta MST,Mus musculus [20],21.9 days
same,Delta MST,Plasmodium berghei [7]; 20 mg/kg,6.1 days and 6.3 days
same,Delta MST,Mus musculus [21],13.4 days
CC(=O)O.Cc1c(CNc2cccc(Br)c2)ccc2nc(N)nc(N)c12.O,Delta MST,Plasmodium berghei [1]; 40 mg/kg,9.3 days and 11.2 days
same,IC50,"L1210; Mus musculus, L1210, 48 h",4.4 nM
same,IC50,L1210,3.7 nM
same,Delta MST,Mus musculus [22],0.5 days
same,Delta MST,Plasmodium berghei [18],7.7 days
same,Delta MST,Plasmodium berghei [4]; 80 mg/kg,21.8 days and 9.2 days
same,SD90,Mus musculus [6],0.2 mg/kg/day
same,Delta MST,Plasmodium berghei [7]; 20 mg/kg,12.6 days and 11.2 days and 7.7 days
CC(=O)O.Nc1nc(N)c2cc(CNc3ccc(Cl)cc3)ccc2n1.O.O,Delta MST,Plasmodium berghei [1],6.9 days
same,IC50,"L1210; Mus musculus, L1210, 48 h",27 nM
same,IC50,L1210,35 nM
same,Delta MST,Plasmodium berghei [4]; 80 mg/kg,6.9 days and 5.1 days
same,SD90,Mus musculus [6],1.9 mg/kg/day
same,Delta MST,Plasmodium berghei [7],5.1 days
same,Delta MST,Plasmodium berghei [8],9.9 days
CC(=O)O.Nc1nc(N)c2c(Cl)c(CNc3ccc(Cl)c(Cl)c3)ccc2n1.O,Delta MST,Mus musculus [22],2.9 days
same,Delta MST,Plasmodium berghei [18],4.3 days
